Rows were chosen to be rich in hits. Some 1.6% of all compounds tested hit in one or more screens of this group.
H9c2 TAG inh: inhibitors of triacylglycerol accumulation. inhibition, % at 12.5 µM. H9c2 cells, Nile Red lipid (TAG) fluorescence; cells loaded with 200 µM oleic acid. AID 651582. actives 0.66% (n = 230,000);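 active means pattern-corrected inhibition of lipid staining of at least 50% with the nuclear-stain viability signal not falling by more than 50%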;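 further: 0% = DMSO wells and 100% = triacsin C control wells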
SR-BI HDL uptake: mouse SR-BI HDL lipid transfer inhibition | AID 488896 | actives 0.96% (n = 320,000) | inhibition, % at 12.5 µM | ldlA[mSR-BI] CHO cells, DiI-HDL uptake fluorescence, 3 h;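 active means mean replicate inhibition of at least 70% and a set share of replicates each scoring 70 or more; inconclusive means meets just one of the two criteria; inactive means fails both criteria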;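 further: 0% = median of neutral control wells and 100% = median of positive control wells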
Target sequence (Q61009 whole entry, looked up): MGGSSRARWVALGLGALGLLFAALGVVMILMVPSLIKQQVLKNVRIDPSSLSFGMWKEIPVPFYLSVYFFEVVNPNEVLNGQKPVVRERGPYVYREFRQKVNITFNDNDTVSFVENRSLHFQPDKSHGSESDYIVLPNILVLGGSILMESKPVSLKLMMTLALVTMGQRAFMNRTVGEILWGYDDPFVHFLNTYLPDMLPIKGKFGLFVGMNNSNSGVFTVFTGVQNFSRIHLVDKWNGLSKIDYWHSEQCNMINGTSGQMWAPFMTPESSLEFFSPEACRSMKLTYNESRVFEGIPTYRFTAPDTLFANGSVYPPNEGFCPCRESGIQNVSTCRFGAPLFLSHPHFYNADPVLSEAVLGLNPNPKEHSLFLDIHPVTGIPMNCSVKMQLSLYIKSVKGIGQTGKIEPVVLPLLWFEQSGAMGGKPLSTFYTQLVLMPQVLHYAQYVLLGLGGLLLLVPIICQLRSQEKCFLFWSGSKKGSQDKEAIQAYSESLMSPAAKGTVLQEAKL
Vif inh: HIV Vif inhibition; HEK293T cells, Vif self-association by quenched fluorescence, imaging, 24 h; inhibition, % at 7.49 µM; actives 0.35% (n = 340,000); AID 602346; in the data active means inhibition above about 50%, passing the limit was not always enough; inconclusive means no clear call, values can overlap the other calls; inactive means below about 31%
Bfl-1 A1 inh: inhibitors of the anti-apoptotic protein A1, read as caspase activation; MEF A1-2A-BIM cells, Caspase-Glo 3/7 luminescence, 3 h; percent of clofoctol response, vehicle zero; caspase activation, % (no concentration beside the values); actives 0.066% (n = 330,000); AID 2462;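 active means over half of replicate activation scores above 10%, or exactly half above 10 with the replicate mean above 10; inconclusive means replicate mean below 10 yet half the replicates above 10; inactive means over half of replicates below 10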
SR-BI uptake up: SR-BI HDL lipid transfer activation. AID 504775. activation, % at 12.5 µM. actives 0.096% (n = 320,000). CHO ldlA[mSR-BI] cells, DiI-HDL uptake fluorescence, 3 h; 100 = double the neutral-control signal;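 active means mean replicate activation of at least 60% and every replicate at or above 60%; inconclusive means mean or all-replicate condition met, but not both; inactive means mean below 60% and not all replicates reaching 60%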;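 further: 0% = median plate neutral-control signal and 100% = twice that signal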
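Assay system: LDL receptor-deficient CHO ldlA cells overexpressing murine SR-BI / Medium: BSA-supplemented, HEPES-buffered Ham's F12, pH 7.4 / Probe or stimulus: DiI-labelled HDL at 10 µg/mL final / Timing: compound with DiI-HDL co-incubation, 3 h at 37 °C / Technique: bottom-read cell fluorescence after medium removal, ex 550/em 595 nm / Measure: HDL uptake via cellular fluorescence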
H9c2 TAG conf: triacylglycerol accumulation inhibition, confirmation | shares compounds with H9c2 TAG inh | H9c2 lipid accumulation, Nile Red fluorescence; cells loaded with 200 µM oleic acid | inhibition, % at 12.5 µM | actives 71% (n = 990);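 active means mean inhibition across replicates of 40% or more; inactive means mean inhibition below 40%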;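 further: plate controls were DMSO only wells for no effect and Triacsin C treated wells for full effect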
* = called active by the depositor; u = inconclusive; x = not tested or not shown.

SMILES	H9c2 TAG inh	SR-BI HDL uptake	Vif inh	Bfl-1 A1 inh	SR-BI uptake up	H9c2 TAG conf
C=C(C(=O)Oc1c(C(C)(C)C)cccc1C(C)(C)C)c1ccccc1	x	12.1	x	0.1	-12.1	x
Cc1cc(C)cc(-n2c3ccc(NC(=O)Cc4cccc5ccccc45)cc3c(=O)n2C)c1	50.9*	x	39.1	x	x	49.6*
CC(C)(C)NCCC(O)c1cc(C(F)(F)F)nc2c(C(F)(F)F)cccc12 (configuration not stated)	65.5*	-23.1	10.4	x	23.1	62.7*
CCCCC(=NCCc1c(C)[nH]c2ccc(OC)cc12)C1=C(O)CC(c2ccccc2)CC1=O (configuration not stated)	61.2*	-168.1	-0.2	0.6	u	65.7*
CN(C)CCCN1c2ccccc2Sc2ccc3ccccc3c21	50.5*	-1.7	-15.9	x	1.7	59.8*
Cc1ccc2nc(NCC(=O)O)nc(-c3ccccc3)c2c1	x	38.0	8.1	0.6	-38.0	x
CC(C)(C)OC(=O)[C@H](Cc1ccccc1)NC(=O)c1nc[nH]c1C(=O)N[C@@H](Cc1ccccc1)C(=O)OC(C)(C)C	-10.5	-31.4	-3.1	-1.0	31.4	x
Nc1nn(-c2ccccc2)c(N)c1N=Nc1ccc2c(c1)OCO2	x	45.8	x	-5.0	-45.8	x
O=C(Nc1ccccc1N1CCCCC1)c1ncoc1-c1ccc(F)cc1	54.6*	42.1	10.3	1.4	-42.1	43.1*
NC(Cc1ccc(C(F)(F)F)cc1)c1csc(Nc2nncc3ccccc23)n1 (configuration not stated)	52.4*	x	20.0	x	x	67.8*
CCN1C(=O)[C@H]2[C@H]3CN=C(SCc4ccc(Cl)cc4)N3[C@@](Cc3ccccc3)(C(=O)OC)[C@H]2C1=O	5.9	-13.3	-16.3	x	13.3	x
CCN1CCN(Cc2ccc(NC(=O)c3cc(NC(=O)C(=O)c4c[nH]c5ccccc45)cc(OC)c3)cc2C(F)(F)F)CC1	104.3*	-16.2	1.2	-0.2	16.2	93.5*
Cc1cc(NC(=O)c2sccc2C)n(-c2nc3ccccc3[nH]2)n1	63.7*	78.2*	-4.5	-0.1	-78.2	59.0*
CCCc1[nH]n(-c2ccc([N+](=O)[O-])cc2)c(=O)c1C=NCCc1c[nH]c2ccccc12	63.1*	79.3*	x	-1.7	-79.3	64.9*
CC(C)C[C@@H](CNC(=O)OC(C)(C)C)NC(=O)c1nc[nH]c1C(=O)N[C@@H](CC(C)C)C(=O)CNC[C@H](CC(C)C)NC(=O)c1nc[nH]c1C(=O)N[C@@H](Cc1c[nH]c2ccccc12)C(=O)OC(C)(C)C	60.1*	-17.4	1.5	1.5	17.4	52.5*
CC1(C(=O)NCc2cccs2)Cc2c(-c3ccc4c(c3)OCO4)ccnc2O1 (configuration not stated)	53.8*	x	x	x	x	51.9*
COc1ccc(CNC(=O)C[C@H]2C[C@H](C(=O)N3CCCCC3)[C@@]3(CCc4ccccc4)c4[nH]c5ccc(Cl)cc5c4CCN3C2=O)cc1OC	53.0*	-17.4	-16.8	x	17.4	84.3*
COc1ccc(S(=O)(=O)N(C)C[C@@H]2OCCCC[C@H](C)Oc3ccc(NC(=O)Nc4ccc(C(F)(F)F)cc4)cc3C(=O)N([C@H](C)CO)C[C@H]2C)cc1	59.4*	x	-14.8	x	x	43.7*
COc1ccc(C(=O)NCC(=O)N2CCN(C(=O)c3ccco3)CC2)cc1[N+](=O)[O-]	1.4	4.0	4.9	0.8	-4.0	x
O=[N+]([O-])c1ccccc1NS(=O)(=O)c1ccccc1	9.5	x	-3.7	x	x	x
CCCN(C(=O)CCSc1ccc(F)cc1)c1c(N)n(Cc2ccccc2)c(=O)[nH]c1=O	-1.2	-2.0	6.6	0.9	2.0	x
CC(C)(C)c1nc(NC(=O)Nc2ccccc2)sc1Br	2.0	45.8	-15.9	-0.2	-45.8	x
Cc1ccc(/C=N/NC(=O)c2cc(-c3cccnc3)nc3ccccc23)cc1	56.7*	32.9	6.5	1.2	-32.9	48.7*
CC1CC(=O)Nc2ccccc2N1C(=O)Cn1cnc2ccccc2c1=O (configuration not stated)	-9.0	-27.9	0.4	-1.3	27.9	x
O=C(CSc1ccc(-c2cccnc2)nn1)Nc1ccccc1C(F)(F)F	3.1	5.8	-2.5	0.1	-5.8	x
SMILES	H9c2 TAG inh	SR-BI HDL uptake	Vif inh	Bfl-1 A1 inh	SR-BI uptake up	H9c2 TAG conf
COc1cccc(NC(=O)C/C(C)=N/NC(=O)c2ccccc2Cl)c1	-3.9	-9.5	2.9	0.2	9.5	x
CC(=O)c1ccc(-c2cnc3c(NC=O)cc(-c4ccc(C(=O)NC5CC5)cc4)cn23)cc1	54.3*	x	x	x	x	51.5*
CCOC(=O)/C(=N\Nc1ccc(Cl)cc1)c1csc(Nc2ccccc2)n1	75.4*	109.5*	10.8	-1.5	-109.5	68.8*
c1ccc(N(c2ccccc2)c2nc(N3CCCC3)nc(-n3ccnc3)n2)cc1	60.0*	-17.2	-0.8	-0.8	17.2	43.3*
CCOc1ccc(OCC)c(NC(=O)CN(c2ccc(C)cc2)S(=O)(=O)c2c(C)noc2C)c1	52.8*	8.2	-2.5	0.9	-8.2	46.4*
C=CCC1(CC=C)CCCN1C(=O)Cn1nnnc1CN(C)C(C)C	x	0.9	-2.6	-0.6	-0.9	x
N/C(=N\c1nc2ccccc2o1)NC(=O)c1ccc(F)cc1	65.9*	16.3	-0.4	1.8	-16.3	44.6*
CC(NCC(=O)NC(=O)NCCC1=CCCCC1)c1ccc(S(N)(=O)=O)cc1 (configuration not stated)	2.7	-13.9	-4.9	x	13.9	x
COc1cccc(-c2cc(=O)c3cc(NC(C)=O)ccc3[nH]2)c1	63.4*	-9.8	-6.3	-0.4	9.8	33.9
O=C(Nc1ccccc1)c1ccc(NCC2CCCO2)c(S(=O)(=O)N2CCOCC2)c1 (configuration not stated)	65.6*	8.7	0.3	0.6	-8.7	46.2*
O=C(O)CNS(=O)(=O)c1ccc(C2CCCCC2)cc1	x	-9.2	0.5	-0.1	9.2	x
OC(Cn1cnnc1)c1ccccc1 (configuration not stated)	x	-44.8	4.8	-0.7	44.8	x
C[C@H]1CCCCO[C@@H](CN(C)S(=O)(=O)c2ccc(F)cc2)[C@@H](C)CN([C@@H](C)CO)C(=O)c2cc(NC(=O)Nc3ccc4c(c3)OCO4)ccc2O1	28.1	x	x	x	x	x
